Sampled rows, rich in hits. Any-hit rate of the full collection: about 3.8%.
FN deposit inh: fibronectin deposition inhibition; AH1F fibroblasts, Alexa488-fibronectin deposition fluorescence, overnight; hit rate 0.086% among 350,000; inhibition, % at 12.6 µM;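 active = mean inhibition across replicates of 30% or more, regardless of how many single replicates reach that level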
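Assay system: AH1F fibroblast monolayer, labelled fibronectin deposition. Amount: 10000 cells per well. Also added: labelled fibronectin 24 nM. Compound: single-point pinned compound. Incubation: cell attachment 1 h, compound and FN exposure overnight. Detection: fluorescence after three HBSS washes, excitation 485 nm, emission 525 nm. Read-out: inhibition of fibronectin deposition signal.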
ARNT TACC3 PPI: disrupts binding between human ARNT and TACC3; Q9Y6A5; AlphaScreen His-ARNT PAS-B/GST-TACC3 binding, luminescence; TACC3 fragment carries E629A point mutation; inhibition, % at 9.99 µM; hit rate 0.66% among 390,000;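 active = mean inhibition of replicates at least 50% and at least half of replicates each reaching 50%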
SIRT5 block: inhibitors of human sirtuin-5 desuccinylase. Purified SirT5, succinyl-peptide AMC, trypsin-coupled fluorescence. inhibition, % at 15 µM. hit rate 1.1% among 330,000; in the data active = inhibition above about 15%
Target sequence (Q9NXA8 whole entry, looked up): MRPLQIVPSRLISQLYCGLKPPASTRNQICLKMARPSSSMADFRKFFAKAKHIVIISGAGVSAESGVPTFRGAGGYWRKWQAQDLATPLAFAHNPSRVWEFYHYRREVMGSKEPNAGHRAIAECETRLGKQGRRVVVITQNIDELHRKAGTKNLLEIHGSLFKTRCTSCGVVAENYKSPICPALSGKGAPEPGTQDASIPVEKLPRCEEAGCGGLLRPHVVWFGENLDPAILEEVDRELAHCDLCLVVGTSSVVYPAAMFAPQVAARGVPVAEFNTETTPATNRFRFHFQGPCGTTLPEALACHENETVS
Xi reactivation: activators of X-chromosome reactivation in mouse fibroblasts. XiGFP mouse fibroblasts, % GFP-positive cells imaging, 3 d; cells co-treated with 5-aza-dC sensitizer; scaled so ellipticine positive control = 100%. activation, % at 7.58 µM. hit rate 0.055% among 360,000. AID 743238;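 active = mean normalized replicate activation at least 10% and every replicate at or above 10%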
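Material: XiGFP fibroblasts, SV40-immortalized; Buffer or medium: DMEM containing 5-aza-dC; Compound dosing: single point; Times: 3 days compound exposure.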
FGF22 binding: binders of recombinant human FGF22 by thermal shift; Q9HCT0; SYPRO orange fluorescence; percent of sucrose octasulfate shift, DMSO zero; activity (Tm shift, normalised), % at 9.99 µM; hit rate 1.5% among 340,000;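 active = mean Tm shift, scaled 0 neutral to 100 positive control, at about 1.3% or above, every replicate too, limit read from the data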
Target sequence (Q9HCT0 whole entry, looked up): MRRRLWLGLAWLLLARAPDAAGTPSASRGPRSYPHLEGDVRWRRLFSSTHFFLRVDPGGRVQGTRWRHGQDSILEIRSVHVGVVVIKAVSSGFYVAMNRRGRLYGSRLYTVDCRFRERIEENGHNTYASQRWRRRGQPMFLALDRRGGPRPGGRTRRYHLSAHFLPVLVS
DENV2 CPE rescue: protects cells from dengue virus 2 cytopathic effect; DENV2-infected cells, cytopathic effect rescue, plate reader; CPE inhibition, % at 9.99 µM; hit rate 1.7% among 350,000; AID 651640; in the data active = CPE inhibition above about 20%, passing the limit was not always enough; tested in BHK-21 cells
ARNT Alpha ctr-1: interferes with AlphaScreen signal, flagging false ARNT-TACC3 hits. shares compounds with ARNT TACC3 PPI. hit rate 50% among 1,200. AC50, µM (top dose mostly 68 µM). His-ARNT PASB-GST AlphaScreen artifact counter-screen, luminescence;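 active = every separate test run was called active for a drop in luminescence, with AC50 within twice the top valid dose, actives reach about 71 µM in these data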
ARNT Alpha ctr-2: produces AlphaScreen artifacts in ARNT-TACC3 counter-screen; shares compounds with ARNT TACC3 PPI; Dual-tagged His-ARNT PASB-GST AlphaScreen artifact counter-screen; AC50, µM; hit rate 70% among 45; AID 720564;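 active = luminescence drop, with half-maximal potency fitted within twice the sample's top valid dose, cut at about 70 µM in these data; inactive = the rest, including signal moving the wrong way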
A number is an active result.

Results for N[C@H]1CC[C@@H](CCn2cc(-c3ccccn3)nn2)O[C@H]1CO ?
FN deposit inh: inactive; ARNT TACC3 PPI: 74.8; SIRT5 block: inactive; Xi reactivation: inactive; FGF22 binding: inactive; DENV2 CPE rescue: inactive; ARNT Alpha ctr-1: 6.03µM

How did OCCN1CCN(Cc2cc(Cl)c3cccnc3c2O)CC1 do in these assays?
ARNT TACC3 PPI: 63; ARNT Alpha ctr-1: 8.5µM

Results for COc1ccc(C(=O)Nc2ccccc2C)cc1S(=O)(=O)N1CCOCC1 ?
FN deposit inh: inactive; ARNT TACC3 PPI: inactive; SIRT5 block: inactive; Xi reactivation: inactive; FGF22 binding: inactive; DENV2 CPE rescue: inactive

How did Cc1cccc(Nc2nc(-c3ccccn3)nnc2-c2ccccc2)n1 do in these assays?
ARNT Alpha ctr-1: 0.53µM

Results for COc1cccc(C(=O)Oc2c(CN3CCOCC3)cc(Cl)c3cccnc23)c1 ?
FN deposit inh: inactive; ARNT TACC3 PPI: 78; ARNT Alpha ctr-1: 58µM

How did CO[C@H]1CN(C)C(=O)c2cc(NC(=O)Nc3ccc(Cl)cc3)ccc2OC[C@@H](C)N(C)C[C@H]1C do in these assays?
FN deposit inh: inactive; ARNT TACC3 PPI: inactive; SIRT5 block: inactive; Xi reactivation: inactive; DENV2 CPE rescue: inactive

What do the screens show for `COc1ccccc1-c1nnc(NC(=O)Cc2ccccc2)o1`?
FN deposit inh: inactive; ARNT TACC3 PPI: 54.0; SIRT5 block: inactive; Xi reactivation: inactive; FGF22 binding: inactive; DENV2 CPE rescue: inactive; ARNT Alpha ctr-1: inactive

What do the screens show for `Cc1ccccc1Nc1nnc(SCC(=O)NC(=O)NCc2ccco2)s1`?
FN deposit inh: inactive; ARNT TACC3 PPI: 62.4; ARNT Alpha ctr-1: inactive

How did O=C(Nc1nc(-c2ccccn2)cs1)C1CCCC1 do in these assays?
FN deposit inh: inactive; ARNT TACC3 PPI: 58.5; SIRT5 block: inactive; Xi reactivation: inactive; FGF22 binding: inactive; DENV2 CPE rescue: inactive; ARNT Alpha ctr-1: inactive

What do the screens show for `COc1ccc(C(=O)Cc2nnc(C)s2)c(OC)c1`?
FN deposit inh: inactive; ARNT TACC3 PPI: 77.2; Xi reactivation: inactive; ARNT Alpha ctr-1: inactive

What do the screens show for `O=C(NN=C(c1ccccc1)c1ccccn1)c1ccccc1`?
FN deposit inh: inactive; ARNT TACC3 PPI: 57; SIRT5 block: inactive; Xi reactivation: inactive; FGF22 binding: inactive; DENV2 CPE rescue: inactive; ARNT Alpha ctr-1: inactive

Results for CNc1nc(C(=O)O)nc(N2CCOCC2)n1 ?
ARNT TACC3 PPI: 56; SIRT5 block: inactive; FGF22 binding: inactive; DENV2 CPE rescue: inactive; ARNT Alpha ctr-1: inactive

What do the screens show for `CN(Cc1cnc2nc(N)nc(N)c2n1)c1ccc(C(=O)NC(CCC(=O)O)C(=O)O)cc1` (configuration not stated)?
FN deposit inh: inactive; ARNT TACC3 PPI: 15.4; SIRT5 block: inactive; Xi reactivation: inactive; FGF22 binding: inactive; DENV2 CPE rescue: inactive; ARNT Alpha ctr-1: inactive

How did CC(=O)c1ccc(NC(=S)N2CCN(C(=S)Nc3ccc(C(C)=O)cc3)C(C)C2)cc1 (configuration not stated) do in these assays?
FN deposit inh: inactive; ARNT TACC3 PPI: inactive; SIRT5 block: inactive; Xi reactivation: inactive; FGF22 binding: inactive; DENV2 CPE rescue: inactive

What do the screens show for `CC(=O)N1[C@H](CO)[C@H]2c3ccccc3N(C(=O)c3ccccc3)C[C@H]21`?
ARNT TACC3 PPI: inactive; SIRT5 block: inactive; Xi reactivation: inactive; FGF22 binding: inactive; DENV2 CPE rescue: inactive

How did Cc1noc(C)c1S(=O)(=O)Nc1ccc2c(c1)C(=O)N([C@@H](C)CO)C[C@@H](C)[C@H](CN(C)C(=O)c1ccncc1)OCCCC[C@@H](C)O2 do in these assays?
ARNT TACC3 PPI: inactive; SIRT5 block: inactive; Xi reactivation: inactive; FGF22 binding: inactive; DENV2 CPE rescue: inactive

What do the screens show for `COc1ccccc1-c1ccc2c(c1)O[C@@H](CN(C)CC1CC1)[C@@H](C)CN([C@H](C)CO)S2(=O)=O`?
Xi reactivation: inactive

Results for O=S(=O)(c1cccs1)N1CCCCN2[C@@H](CO)[C@@H](c3ccc(C4=CCCC4)cc3)[C@@H]2C1 ?
ARNT TACC3 PPI: inactive; SIRT5 block: inactive; Xi reactivation: inactive; FGF22 binding: inactive; DENV2 CPE rescue: inactive

Compound activity as filed in PubChem BioAssay.
